Published values collected from several papers.
Protocols differ between the studies behind these lines.
Target: Serine/threonine-protein kinase N2 (PKN2, Homo sapiens, UniProt Q16513)

With `CCCCN(CCCC)C(=O)CN1C[C@H](c2cc(OC)c3c(c2)OCO3)[C@@H](C(=O)O)[C@@H]1CC(C)(C)CCC` the remaining binding was 100% (cell-free assay, competition with immobilised ligand; 1 µM).
`COc1cc(/C=C/C(=O)CC(=O)/C=C/c2ccc(O)c(OC)c2)ccc1O` gave an activity vs control of 114% (enzyme activity, inhibitor; 1 µM).
The remaining binding of `CCC(=O)N[C@H]1CC[C@@H](C(=O)N(C)c2ccc(-c3nc4ccccc4o3)cc2)C1` is reported as 100% (cell-free assay, competition with immobilised ligand; 1 µM).
`CCCOc1ccc(OC)c(F)c1C(=O)c1ccc(C(=O)N[C@@H]2CNC[C@H]2NC(=O)c2ccc3[nH]ncc3c2)cc1` gave a remaining activity of 53% (enzyme activity, inhibitor; 0.1 µM).
`COc1cc(Nc2cnc(C#N)c(O[C@H](C)CN(C)C)n2)ncc1-c1cnn(C)c1` gave a remaining activity of 87% (enzyme activity, inhibitor, radiometric; 1 µM).
`Oc1cccc(-c2nc(N3CCOCC3)c3oc4ncccc4c3n2)c1` gave a remaining activity of 71% (enzyme activity, inhibitor; 10 µM).
The ΔTm of `CN1CCC2(CC1)NC(=O)c1c(c3ccc(Cl)c(Cl)c3n1C)C2C#N` (racemic) is reported as 2.5 °C (thermal stability, DSF; 10 µM).
`COc1cc(-c2cc(-c3ccc(N4CCNCC4)cc3)cnc2C)cc(OC)c1OC` gave an inhibition of 4% (enzyme activity, inhibitor; 0.1 µM).
For `O=S(=O)(c1cccc2cnccc12)N1CCCNCC1`, the remaining signal was 103% (cell-free assay; 0.5 µM).
With `COc1cc(Cl)c(C(=O)N[C@@H](CN[C@H]2CC[C@@H](N)CC2)Cc2ccc(C#N)cc2)cc1-c1ccc(CN[C@H](C)c2ccc(C)cc2)o1` the remaining activity was 102% (enzyme activity, inhibitor; 1 µM).
With `CCN1CCN(Cc2ccc(NC(=O)c3ccc(C)c(Oc4ccnc5[nH]ccc45)c3)cc2C(F)(F)F)CC1` the inhibition was -10.5% (target engagement in cells, inhibitor, chemoproteomics; Huh-7; 10 µM).
`CN(C)c1ncnc(-c2ccc3nc(Nc4cc(CN5CCN(C(=O)CC(F)(F)F)CC5)ccn4)[nH]c3c2)c1Cl` has a remaining binding of 85% (cell-free assay, competition with immobilised ligand; 1 µM).
For `Nc1nc(Nc2ccccc2)sc1C(=O)c1c(F)cccc1F`, the remaining activity was 57% (enzyme activity, inhibitor; 10 µM).
`Cc1cc(NC(=O)c2cccc3cc(-c4cccc5[nH]nc(N)c45)ccc23)ccc1F` has an activity vs control of 101% (enzyme activity, inhibitor; 0.1 µM).
With `Nc1ncnc2occ(-c3ccc(NC(=O)Nc4cc(C(F)(F)F)ccc4F)cc3)c12` the remaining signal was 58% (cell-free assay, inhibitor; 20 µM).
`CCCOc1ccc([C@H]2[C@H](C(=O)O)[C@@H](c3ccc4c(c3)OCO4)CN2CC(=O)Nc2c(CC)cccc2CC)cc1` gave a remaining binding of 100% (cell-free assay, competition with immobilised ligand; 1 µM).
`N#CCCc1ccc2c(c1)-c1[nH]c3ccc([N+](=O)[O-])cc3c1CC(=O)N2` has a remaining signal of 77.9% (cell-free assay; 0.5 µM).
With `COc1ccc2c(O[C@@H]3C[C@H]4C(=O)N[C@]5(C(=O)O)CC5/C=C\CCCCC[C@H](NC(=O)OC5CCCC5)C(=O)N4C3)cc(-c3csc(NC(=O)C(C)C)n3)nc2c1C` (some centres unmarked) the remaining binding was 67% (cell-free assay, competition with immobilised ligand; 1 µM).
The remaining activity of `CC(C)(C)c1nc2c(s1)c1nc(N)ncc1c1ccc(NS(=O)(=O)c3c(F)cccc3F)c(F)c12` is reported as 91% (enzyme activity, inhibitor, radiometric; 1 µM).
`CCN(CC)CCNC(=O)c1c(C)[nH]c(/C=C2\C(=O)Nc3ccc(F)cc32)c1C` gave an inhibition of 69% (enzyme activity, inhibitor; 10 µM).
With `CCCCNc1ncc2c(-c3ccc(F)cc3)nn(C[C@H]3CC[C@H](N)CC3)c2n1` the inhibition was 2.9% (target engagement in cells, inhibitor, chemoproteomics; 20 mM).
`Cn1c2c(c3ccc(Cl)c(Cl)c31)C(C#N)C1(CCCC1)NC2=O` (centres unmarked) gave a ΔTm of 0 °C (thermal stability, DSF; 10 µM).
With `FC(F)c1nc2ccccc2n1-c1nc(N2CCOCC2)nc(N2CCOCC2)n1` the remaining activity was 82% (enzyme activity, inhibitor; 10 µM).
The inhibition of `CNCc1ccc(-c2cc(-c3nc(-c4ccc(S(=O)(=O)C(C)C)cc4)cnc3N)on2)cc1` is reported as 59% (enzyme activity, inhibitor; 0.4 µM).
With `CN1CC(Oc2cnc(C#N)cc2-c2ccn3nc(NC(=O)C4CC4)cc3c2)C1` the inhibition was 15% (enzyme activity, inhibitor; 1 µM).
With `CNC(=O)c1cc(Oc2ccc(NC(=O)Nc3ccc(Cl)c(C(F)(F)F)c3)cc2)ccn1` the inhibition was 20% (enzyme activity, inhibitor; 10 µM).
`Cc1nc(Cc2cccc(C(F)(F)F)c2)sc1-c1ccc(C(N)=O)nc1` has a remaining binding of 91% (cell-free assay, competition with immobilised ligand; 1 µM).
With `Cc1ccc(NC(=O)c2ccc(C)c(C(F)(F)F)c2)cc1C#Cc1nn(C2CCC(O)CC2)c2ncnc(N)c12` (centres unmarked) the remaining signal was 97% (cell-free assay; 10 µM).
The remaining binding of `O=C(NS(=O)(=O)c1ccc(NCC2CCOCC2)c([N+](=O)[O-])c1)c1ccc(N2CCN(Cc3ccc(C(F)(F)F)cc3-c3ccc(Cl)cc3)CC2)cc1Oc1cnc2[nH]ccc2c1` is reported as 93% (cell-free assay, competition with immobilised ligand; 1 µM).
`COc1cccc2c(NCc3ccccc3)nc(-n3c(N)nc4ccccc43)nc12` gave an inhibition of -3.6% (target engagement in cells, inhibitor, chemoproteomics; 20 mM).
`Cc1ccc(Nc2nccc(N(C)c3ccc4c(C)n(C)nc4c3)n2)cc1S(N)(=O)=O` gave an inhibition of 19% (enzyme activity, inhibitor; 0.3 µM).
`Cc1cc(C)c(-n2ccn3nc(-c4cccnc4)cc23)cc1NC(=O)c1cc(C#N)cc(S(F)(F)(F)(F)F)c1` has a remaining binding of 100% (cell-free assay, competition with immobilised ligand; 0.1 µM).
`Cc1ccc(NC(=O)c2ccc(CN3CCN(C)CC3)cc2)cc1Nc1nc(-c2cccnc2)cs1` has a remaining signal of 108% (cell-free assay; 0.5 µM).
`CC(C)(O)[C@H]1CC[C@H](Nc2ccc3ncc(-c4cccc(C(F)(F)F)c4)n3n2)CC1` gave a remaining activity of 95.9% (enzyme activity, inhibitor; 1 µM).
`O=C(Nc1cnn(-c2csc(C(=O)NC3COC3)c2)c1)Nc1c(F)cccc1Cl` has a remaining activity of 105% (enzyme activity, inhibitor; 5 µM).
